Measured values taken from paper PMC8435006 (ACS infectious diseases, 2021).

molecular target: Sfh-I (B2 MBL) (Serratia fonticola, UniProt Q9RMI1); test: Ki by imipenem hydrolysis, purified recombinant Sfh-I; assay type: biochemical; conditions: ratio of Ki values
Method in brief: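 Sfh-I (2 nM final) hydrolysing imipenem at 30 °C, monitored at 300 nm under steady-state conditions in 10 mM HEPES pH 7.5, 200 mM NaCl, 50 mg/L BSA, with no added zinc. Reactions were started by adding enzyme to the substrate plus inhibitor (DMSO stock diluted in buffer). Ki came from competitive-model fits of the rates, and the fold value is the ratio of Ki values.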

For CCOC(=O)[C@@]1(CS)N[C@@H](C(=O)O)CS1 [D-anti-1a], the “Fold less potent against Sfh-I than L-anti-1a” value was 125 – 800 fold.
For CCOC(=O)[C@@]1(CS)N[C@@H](C(=O)O)C(C)(C)S1 [D-anti-1b], the “Fold less potent against Sfh-I than L-anti-1a” value was 125 – 800 fold.

molecular target: L1 (B3 MBL) (Stenotrophomonas maltophilia, UniProt P52700); test: Ki by imipenem hydrolysis, purified recombinant L1; assay type: biochemical; conditions: read-out: Ki against L1; MMTZs; imipenem substrate, 30 °C, pH 7.5, 20 μM ZnSO4
Sequence (P52700 34-290): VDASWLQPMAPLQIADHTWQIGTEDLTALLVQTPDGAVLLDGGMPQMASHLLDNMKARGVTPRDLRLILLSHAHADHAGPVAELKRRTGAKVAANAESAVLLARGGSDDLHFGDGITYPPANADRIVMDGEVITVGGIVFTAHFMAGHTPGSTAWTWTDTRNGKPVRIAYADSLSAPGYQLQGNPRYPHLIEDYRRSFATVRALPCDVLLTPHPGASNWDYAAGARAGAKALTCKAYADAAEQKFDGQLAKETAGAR
Method in brief: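 Steady-state imipenem hydrolysis by purified L1 (2 nM final) at 30 °C, followed as the absorbance decrease at 300 nm (Δε300 = −9000 M−1cm−1). Buffer was 10 mM HEPES pH 7.5, 200 mM NaCl, 50 mg/L BSA and 20 μM ZnSO4. Inhibitor came from a DMSO stock diluted into buffer, and enzyme was added last. Rates from slopes were fitted to a competitive inhibition model for Ki.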

First: CCOC(=O)[C@@]1(CS)N[C@@H](C(=O)O)CS1 [D-anti-1a]
Second: CCOC(=O)[C@]1(CS)N[C@H](C(=O)O)CS1 [L-anti-1a]
The Ki of the first is 2.5-fold lower: 4000 ± 500 nM for the first, 10000 ± 800 nM for the second.

Compared with CCOC(=O)[C@@]1(CS)N[C@@H](C(=O)O)C(C)(C)S1 [D-anti-1b], CCOC(=O)[C@]1(CS)N[C@@H](C(=O)O)C(C)(C)S1 [D-syn-1b] is 2.9-fold higher in Ki: 1400 ± 200 nM for the first, 4000 ± 600 nM for the second. The first binds more tightly here.

CCOC(=O)[C@]1(CS)N[C@H](C(=O)O)C(C)(C)S1 [L-anti-1b] and CCOC(=O)[C@@]1(CS)N[C@H](C(=O)O)C(C)(C)S1 [L-syn-1b] are within 1.5-fold of each other in Ki: 20000 ± 2000 nM for the first, 28000 ± 3000 nM for the second.

system: E. coli DH10B expressing NDM-1; test: Imipenem MIC potentiation, broth microdilution, NDM-1 producer; assay type: cell-based; conditions: 100 μg/mL MMTZ; E. coli DH10B producing NDM-1

In the case of CCOC(=O)[C@]1(CS)N[C@@H](C(=O)O)C(C)(C)S1 [D-syn-1b], the “Reduction of imipenem MIC” value is reported as “least effect”.

With CCOC(=O)[C@]1(CS)N[C@H](C(=O)O)CS1 [L-anti-1a] the “Reduction of imipenem MIC” value was 4 fold.

system: E. coli DH10B expressing Sfh-I; test: Imipenem MIC potentiation, broth microdilution, Sfh-I producer; assay type: cell-based; conditions: 100 μg/mL MMTZ; E. coli DH10B producing Sfh-I

In the case of CCOC(=O)[C@]1(CS)N[C@@H](C(=O)O)C(C)(C)S1 [D-syn-1b], the “Reduction of imipenem MIC” value is reported as “least effect”.

In the case of CCOC(=O)[C@]1(CS)N[C@H](C(=O)O)CS1 [L-anti-1a], the “Reduction of imipenem MIC” value is reported as 4 fold.

system: E. coli DH10B expressing L1; test: Imipenem MIC potentiation, broth microdilution, L1 producer; assay type: cell-based; conditions: 50 μg/mL inhibitor; L1-expressing E. coli DH10B

For CCOC(=O)[C@]1(CS)N[C@@H](C(=O)O)C(C)(C)S1 [D-syn-1b], the “Reduction of imipenem MIC” value was “four-fold”.
For CCOC(=O)[C@]1(CS)N[C@H](C(=O)O)C(C)(C)S1 [L-anti-1b], the “Reduction of imipenem MIC” value was “four-fold”.
For CCOC(=O)[C@@]1(CS)N[C@H](C(=O)O)C(C)(C)S1 [L-syn-1b], the “Reduction of imipenem MIC” value was “four-fold”.

same assay, conditions: 100 μg/mL MMTZ; E. coli DH10B producing L1

With CCOC(=O)[C@]1(CS)N[C@@H](C(=O)O)C(C)(C)S1 [D-syn-1b] the “Reduction of imipenem MIC” value was “least effect”.

In the case of CCOC(=O)[C@]1(CS)N[C@H](C(=O)O)CS1 [L-anti-1a], the “Reduction of imipenem MIC” value is reported as 4 fold.

molecular target: NDM-1 (B1 MBL); test: not given; conditions: read-out: Ki against NDM-1; MMTZs; same protocol; ref 6 (Rossi et al); cited from earlier work

First: CCOC(=O)[C@@]1(CS)N[C@@H](C(=O)O)CS1 [D-anti-1a]
Second: CCOC(=O)[C@]1(CS)N[C@H](C(=O)O)CS1 [L-anti-1a]
The Ki of the first is 2.1-fold lower: 2500 ± 500 nM for the first, 5200 ± 700 nM for the second.

Compared with CCOC(=O)[C@@]1(CS)N[C@@H](C(=O)O)C(C)(C)S1 [D-anti-1b], CCOC(=O)[C@]1(CS)N[C@@H](C(=O)O)C(C)(C)S1 [D-syn-1b] is 5.2-fold lower in Ki: 3100 ± 300 nM for the first, 600 ± 50 nM for the second.

Compared with CCOC(=O)[C@]1(CS)N[C@H](C(=O)O)C(C)(C)S1 [L-anti-1b], CCOC(=O)[C@@]1(CS)N[C@H](C(=O)O)C(C)(C)S1 [L-syn-1b] is 18-fold higher in Ki: 440 ± 60 nM for the first, 8000 ± 1000 nM for the second.

molecular target: VIM-2 (B1 MBL); test: not given; conditions: read-out: Ki against VIM-2; MMTZs; same protocol; ref 6 (Rossi et al); cited from earlier work

CCOC(=O)[C@@]1(CS)N[C@@H](C(=O)O)CS1 [D-anti-1a] and CCOC(=O)[C@]1(CS)N[C@H](C(=O)O)CS1 [L-anti-1a] are within error of each other in Ki: 390 ± 40 nM for the first, 380 ± 50 nM for the second.

First: CCOC(=O)[C@@]1(CS)N[C@@H](C(=O)O)C(C)(C)S1 [D-anti-1b]
Second: CCOC(=O)[C@]1(CS)N[C@@H](C(=O)O)C(C)(C)S1 [D-syn-1b]
The Ki of the first is 2.1-fold lower: 900 ± 100 nM for the first, 1900 ± 100 nM for the second. The first binds more tightly here.

Going from CCOC(=O)[C@]1(CS)N[C@H](C(=O)O)C(C)(C)S1 [L-anti-1b] to CCOC(=O)[C@@]1(CS)N[C@H](C(=O)O)C(C)(C)S1 [L-syn-1b], the Ki rises from 750 ± 90 nM to 3600 ± 400 nM (4.8-fold). The first binds more tightly here.

molecular target: IMP-1 (B1 MBL); test: not given; conditions: read-out: Ki against IMP-1; MMTZs; same protocol; ref 6 (Rossi et al); cited from earlier work

CCOC(=O)[C@@]1(CS)N[C@@H](C(=O)O)CS1 [D-anti-1a] and CCOC(=O)[C@]1(CS)N[C@H](C(=O)O)CS1 [L-anti-1a] are within error of each other in Ki: 1300 ± 100 nM for the first, 1000 ± 200 nM for the second.

Compared with CCOC(=O)[C@@]1(CS)N[C@@H](C(=O)O)C(C)(C)S1 [D-anti-1b], CCOC(=O)[C@]1(CS)N[C@@H](C(=O)O)C(C)(C)S1 [D-syn-1b] is 2.2-fold higher in Ki: 930 ± 80 nM for the first, 2000 ± 200 nM for the second.

Going from CCOC(=O)[C@]1(CS)N[C@H](C(=O)O)C(C)(C)S1 [L-anti-1b] to CCOC(=O)[C@@]1(CS)N[C@H](C(=O)O)C(C)(C)S1 [L-syn-1b], the Ki rises from 460 ± 50 nM to 6000 ± 600 nM (13-fold).

molecular target: CphA; test: not given; conditions: read-out: Ki against CphA; captopril isomers; ref Table S1; cited from earlier work

First: C[C@H](CS)C(=O)N1CCC[C@@H]1C(=O)O [D-captopril]
Second: C[C@H](CS)C(=O)N1CCC[C@H]1C(=O)O [L-captopril]
The Ki of the first is 13-fold lower: 72000 nM for the first, 950000 nM for the second. The first binds more tightly here.
